Results published in ChEMBL document CHEMBL1649314, “Experimental murine scedosporiosis: histopathology and azole treatment” (2010).
In brackets after ≈: the same amount, converted by molar mass. Activity calls are given as the source filed them. The calls are words filed in the database; no cut-off is given here.

Experiments:
Scedosporium apiospermum [1] = experiment: Antifungal activity against Scedosporium apiospermum CBS 117407 infected in immunosuppressed OF1 mouse assessed as reduction in kidney fungal burden at 40 mg/kg, po BID administered 24 hrs postinfection for 10 days measured after 20 days; assay type: functional, organism-based; set-up: dose 40 mg/kg
Scedosporium aurantiacum [2] = experiment: Antifungal activity against Scedosporium aurantiacum CBS 116910 infected in immunosuppressed OF1 mouse assessed as reduction in brain fungal burden at 20 mg/kg, po BID administered 24 hrs postinfection for 10 days measured after 20 days; assay type: functional, organism-based; set-up: dose 20 mg/kg
[3] = Antifungal activity against Scedosporium aurantiacum IHEM 15458 by broth dilution method; assay type: functional
Scedosporium apiospermum [4] = experiment: Antifungal activity against Scedosporium apiospermum IHEM 14464 infected in immunosuppressed OF1 mouse assessed as reduction in kidney fungal burden at 40 mg/kg, po BID administered 24 hrs postinfection for 10 days measured after 20 days; assay type: functional, organism-based; set-up: dose 40 mg/kg
Scedosporium boydii [5] = experiment: Antifungal activity against Scedosporium boydii FMR 8627 infected in immunosuppressed OF1 mouse assessed as prolonged survival of mouse at 20 mg/kg, po BID administered 24 hrs postinfection for 10 days measured after 20 days; assay type: functional, organism-based; set-up: dose 20 mg/kg
Summary of the method: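 Male OF1 mice were immunosuppressed 1 day before infection with cyclophosphamide 200 mg/kg i.p. plus 5-fluorouracil 150 mg/kg i.v. They were infected i.v. via a lateral tail vein with 1 × 10^4 CFU/mouse in 0.2 ml saline. Oral dosing was 10 or 20 mg/kg twice daily, or 20 or 40 mg/kg once daily (those mice and controls drank grapefruit juice from day −3). Dosing ran 24 h post-challenge for 10 days; 10 mice/group; observed daily to day 20; Kaplan-Meier with log rank test.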

Scedosporium boydii [6] = experiment: Antifungal activity against Scedosporium boydii FMR 8627 by broth dilution method; assay type: functional
Scedosporium boydii [7] = experiment: Antifungal activity against Scedosporium boydii FMR 6694 infected in immunosuppressed OF1 mouse assessed as prolonged survival of mouse at 20 mg/kg, po BID administered 24 hrs postinfection for 10 days measured after 20 days; assay type: functional, organism-based; set-up: dose 20 mg/kg
Summary of the method: (§1)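 Male OF1 mice, groups of 10, immunosuppressed 1 day before infection with cyclophosphamide 200 mg/kg i.p. plus 5-fluorouracil 150 mg/kg i.v. Infected i.v. via tail vein with 1 × 10^4 CFU in 0.2 ml saline. Oral treatment began 24 h post-challenge for 10 days. Mice checked daily for 20 days. Survival by Kaplan-Meier, compared by log rank test.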

Scedosporium apiospermum [8] = experiment: Antifungal activity against Scedosporium apiospermum CBS 117407 by broth dilution method; assay type: functional
[9] = Antifungal activity against Scedosporium aurantiacum IHEM 15458 infected in immunosuppressed OF1 mouse assessed as prolonged survival of mouse at 20 mg/kg, po BID administered 24 hrs postinfection for 10 days measured after 20 days; assay type: functional, organism-based; set-up: dose 20 mg/kg; summary of the method: as §1
Scedosporium aurantiacum [10] = experiment: Antifungal activity against Scedosporium aurantiacum IHEM 15458 infected in immunosuppressed OF1 mouse assessed as reduction in kidney fungal burden at 40 mg/kg, po BID administered 24 hrs postinfection for 10 days measured after 20 days; assay type: functional, organism-based; set-up: dose 40 mg/kg
Scedosporium apiospermum [11] = experiment: Antifungal activity against Scedosporium apiospermum IHEM 14464 infected in immunosuppressed OF1 mouse assessed as reduction in brain fungal burden at 20 mg/kg, po BID administered 24 hrs postinfection for 10 days measured after 20 days; assay type: functional, organism-based; set-up: dose 20 mg/kg
Scedosporium aurantiacum [12] = experiment: Antifungal activity against Scedosporium aurantiacum CBS 116910 infected in immunosuppressed OF1 mouse assessed as reduction in kidney fungal burden at 20 mg/kg, po BID administered 24 hrs postinfection for 10 days measured after 20 days; assay type: functional, organism-based; set-up: dose 20 mg/kg
Scedosporium boydii [13] = experiment: Antifungal activity against Scedosporium boydii FMR 6694 infected in immunosuppressed OF1 mouse assessed as prolonged survival of mouse at 40 mg/kg, po BID administered 24 hrs postinfection for 10 days measured after 20 days; assay type: functional, organism-based; set-up: dose 40 mg/kg
Scedosporium boydii [14] = experiment: Antifungal activity against Scedosporium boydii FMR 6694 infected in immunosuppressed OF1 mouse assessed as reduction in brain fungal burden at 20 mg/kg, po BID administered 24 hrs postinfection for 10 days measured after 20 days; assay type: functional, organism-based; set-up: dose 20 mg/kg
[15] = Antifungal activity against Scedosporium aurantiacum CBS 116910 infected in immunosuppressed OF1 mouse assessed as prolonged survival of mouse at 40 mg/kg, po BID administered 24 hrs postinfection for 10 days measured after 20 days; assay type: functional, organism-based; set-up: dose 40 mg/kg
[16] = Antifungal activity against Scedosporium aurantiacum CBS 116910 by broth dilution method; assay type: functional
[17] = Antifungal activity against Scedosporium aurantiacum CBS 116910 infected in immunosuppressed OF1 mouse assessed as prolonged survival of mouse at 20 mg/kg, po BID administered 24 hrs postinfection for 10 days measured after 20 days; assay type: functional, organism-based; set-up: dose 20 mg/kg; summary of the method: as §1
[18] = Antifungal activity against Scedosporium aurantiacum IHEM 15458 infected in immunosuppressed OF1 mouse assessed as prolonged survival of mouse at 40 mg/kg, po BID administered 24 hrs postinfection for 10 days measured after 20 days; assay type: functional, organism-based; set-up: dose 40 mg/kg
Scedosporium apiospermum [19] = experiment: Antifungal activity against Scedosporium apiospermum CBS 117407 infected in immunosuppressed OF1 mouse assessed as prolonged survival of mouse at 40 mg/kg, po BID administered 24 hrs postinfection for 10 days measured after 20 days; assay type: functional, organism-based; set-up: dose 40 mg/kg
Scedosporium apiospermum [20] = experiment: Antifungal activity against Scedosporium apiospermum CBS 117407 infected in immunosuppressed OF1 mouse assessed as prolonged survival of mouse at 20 mg/kg, po BID administered 24 hrs postinfection for 10 days measured after 20 days; assay type: functional, organism-based; set-up: dose 20 mg/kg; summary of the method: as §1
Scedosporium boydii [21] = experiment: Antifungal activity against Scedosporium boydii FMR 6694 infected in immunosuppressed OF1 mouse assessed as reduction in kidney fungal burden at 20 mg/kg, po BID administered 24 hrs postinfection for 10 days measured after 20 days; assay type: functional, organism-based; set-up: dose 20 mg/kg
Scedosporium apiospermum [22] = experiment: Antifungal activity against Scedosporium apiospermum IHEM 14464 infected in immunosuppressed OF1 mouse assessed as reduction in kidney fungal burden at 20 mg/kg, po BID administered 24 hrs postinfection for 10 days measured after 20 days; assay type: functional, organism-based; set-up: dose 20 mg/kg
Scedosporium aurantiacum [23] = experiment: Antifungal activity against Scedosporium aurantiacum IHEM 15458 infected in immunosuppressed OF1 mouse assessed as reduction in kidney fungal burden at 20 mg/kg, po BID administered 24 hrs postinfection for 10 days measured after 20 days; assay type: functional, organism-based; set-up: dose 20 mg/kg
Scedosporium aurantiacum [24] = experiment: Antifungal activity against Scedosporium aurantiacum IHEM 15458 infected in immunosuppressed OF1 mouse assessed as reduction in brain fungal burden at 20 mg/kg, po BID administered 24 hrs postinfection for 10 days measured after 20 days; assay type: functional, organism-based; set-up: dose 20 mg/kg
Scedosporium apiospermum [25] = experiment: Antifungal activity against Scedosporium apiospermum IHEM 14464 infected in immunosuppressed OF1 mouse assessed as prolonged survival of mouse at 40 mg/kg, po BID administered 24 hrs postinfection for 10 days measured after 20 days; assay type: functional, organism-based; set-up: dose 40 mg/kg
Scedosporium apiospermum [26] = experiment: Antifungal activity against Scedosporium apiospermum CBS 117407 infected in immunosuppressed OF1 mouse assessed as reduction in kidney fungal burden at 20 mg/kg, po BID administered 24 hrs postinfection for 10 days measured after 20 days; assay type: functional, organism-based; set-up: dose 20 mg/kg
Scedosporium boydii [27] = experiment: Antifungal activity against Scedosporium boydii FMR 8627 infected in immunosuppressed OF1 mouse assessed as reduction in kidney fungal burden at 40 mg/kg, po BID administered 24 hrs postinfection for 10 days measured after 20 days; assay type: functional, organism-based; set-up: dose 40 mg/kg
Scedosporium boydii [28] = experiment: Antifungal activity against Scedosporium boydii FMR 8627 infected in immunosuppressed OF1 mouse assessed as prolonged survival of mouse at 40 mg/kg, po BID administered 24 hrs postinfection for 10 days measured after 20 days; assay type: functional, organism-based; set-up: dose 40 mg/kg
Scedosporium apiospermum [29] = experiment: Antifungal activity against Scedosporium apiospermum IHEM 14464 infected in immunosuppressed OF1 mouse assessed as prolonged survival of mouse at 20 mg/kg, po BID administered 24 hrs postinfection for 10 days measured after 20 days; assay type: functional, organism-based; set-up: dose 20 mg/kg; summary of the method: as §1
Scedosporium aurantiacum [30] = experiment: Antifungal activity against Scedosporium aurantiacum CBS 116910 infected in immunosuppressed OF1 mouse assessed as reduction in kidney fungal burden at 40 mg/kg, po BID administered 24 hrs postinfection for 10 days measured after 20 days; assay type: functional, organism-based; set-up: dose 40 mg/kg
Scedosporium boydii [31] = experiment: Antifungal activity against Scedosporium boydii FMR 6694 by broth dilution method; assay type: functional
Scedosporium boydii [32] = experiment: Antifungal activity against Scedosporium boydii FMR 8627 infected in immunosuppressed OF1 mouse assessed as reduction in kidney fungal burden at 20 mg/kg, po BID administered 24 hrs postinfection for 10 days measured after 20 days; assay type: functional, organism-based; set-up: dose 20 mg/kg
Scedosporium boydii [33] = experiment: Antifungal activity against Scedosporium boydii FMR 8627 infected in immunosuppressed OF1 mouse assessed as reduction in brain fungal burden at 20 mg/kg, po BID administered 24 hrs postinfection for 10 days measured after 20 days; assay type: functional, organism-based; set-up: dose 20 mg/kg
Scedosporium apiospermum [34] = experiment: Antifungal activity against Scedosporium apiospermum IHEM 14464 by broth dilution method; assay type: functional
Scedosporium boydii [35] = experiment: Antifungal activity against Scedosporium boydii FMR 6694 infected in immunosuppressed OF1 mouse assessed as reduction in kidney fungal burden at 40 mg/kg, po BID administered 24 hrs postinfection for 10 days measured after 20 days; assay type: functional, organism-based; set-up: dose 40 mg/kg
Scedosporium apiospermum [36] = experiment: Antifungal activity against Scedosporium apiospermum CBS 117407 infected in immunosuppressed OF1 mouse assessed as reduction in brain fungal burden at 20 mg/kg, po BID administered 24 hrs postinfection for 10 days measured after 20 days; assay type: functional, organism-based; set-up: dose 20 mg/kg

Q: What does the source list for `C[C@@H](c1ncncc1F)[C@](O)(Cn1cncn1)c1ccc(F)cc1F` [VORICONAZOLE]?
A: Activity (Scedosporium apiospermum [1]): Active; Activity (Scedosporium aurantiacum [2]): Active; MIC [3]: 1 µg/mL (≈ 2.86 µM); Activity (Scedosporium apiospermum [4]): Active; Activity (Scedosporium boydii [5]): Active; MIC (Scedosporium boydii [6]): 0.5 µg/mL (≈ 1.43 µM); Activity (Scedosporium boydii [7]): Active; MIC (Scedosporium apiospermum [8]): 0.5 µg/mL (≈ 1.43 µM); Activity [9]: Active; Activity (Scedosporium aurantiacum [10]): Active; Activity (Scedosporium apiospermum [11]): Active; Activity (Scedosporium aurantiacum [12]): Active; Activity (Scedosporium boydii [13]): Active; Activity (Scedosporium boydii [14]): inactive; Activity [15]: Active; MIC [16]: 32 µg/mL (≈ 91.6 µM); Activity [17]: Active; Activity [18]: Active; Activity (Scedosporium apiospermum [19]): Active; Activity (Scedosporium apiospermum [20]): Active; Activity (Scedosporium boydii [21]): inactive; Activity (Scedosporium apiospermum [22]): Active; Activity (Scedosporium aurantiacum [23]): Active; Activity (Scedosporium aurantiacum [24]): Active; Activity (Scedosporium apiospermum [25]): Active; Activity (Scedosporium apiospermum [26]): Active; Activity (Scedosporium boydii [27]): Active; Activity (Scedosporium boydii [28]): Active; Activity (Scedosporium apiospermum [29]): Active; Activity (Scedosporium aurantiacum [30]): Active; MIC (Scedosporium boydii [31]): 1 µg/mL (≈ 2.86 µM); Activity (Scedosporium boydii [32]): Active; Activity (Scedosporium boydii [33]): Active; MIC (Scedosporium apiospermum [34]): 0.25 µg/mL (≈ 0.716 µM); Activity (Scedosporium boydii [35]): inactive; Activity (Scedosporium apiospermum [36]): Active
